Calls of active or inactive are those of the source. The calls are words filed in the database; no cut-off is given here.
How the values were obtained:
[1] = tested on: THP-1; assay: Inhibition of LPS-induced TNFalpha production in human THP1 cells; assay type: functional, cell-based
In short: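 LPS-stimulated TNFα release from THP-1 cells; IC50 values are means of 2–4 experiments, SD for n > 2 typically ±50% of the value.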

[2] = tested on: Blood; assay: Inhibition of LPS-induced TNFalpha production in human whole blood; assay type: functional, tissue-based
In short: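 LPS-stimulated TNFα production in whole blood from human donors; IC50 reported as geometric mean of 4–12 donor experiments, SD typically ±50% of the value.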

[3] = tested on: Mus musculus; assay: Inhibition of LPS-induced endotoxemia in mouse assessed as inhibition of TNFalpha production at 3 mg/kg, po; assay type: functional
In short: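 Mouse LPS-induced endotoxemia model; compound given orally at 3 mg/kg, and TNFα production is measured and expressed as percent inhibition.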

[4] = target: Tyrosine-protein kinase BTK (Homo sapiens) (UniProt Q06187); assay: Inhibition of BTK at => 3 ug/mL
[5] = target: Cyclin-dependent kinase 1 (Homo sapiens) (UniProt P06493); assay: Inhibition of CDK1 at => 3 ug/mL
[6] = target: Casein kinase I isoform alpha (Homo sapiens) (UniProt P48729); assay: Inhibition of CK1 at => 3 ug/mL
[7] = Inhibition of CK2 at => 3 ug/mL
[8] = target: Dual specificity tyrosine-phosphorylation-regulated kinase 1A (Homo sapiens) (UniProt Q13627); assay: Inhibition of DYRK1A at => 3 ug/mL
[9] = Inhibition of ERK at => 3 ug/mL
[10] = target: Glycogen synthase kinase-3 beta (Homo sapiens) (UniProt P49841); assay: Inhibition of GSK3-beta at => 3 ug/mL
[11] = target: Hepatocyte growth factor receptor (Homo sapiens) (UniProt P08581); assay: Inhibition of HGFR at => 3 ug/mL
[12] = target: Insulin-like growth factor 1 receptor (Homo sapiens) (UniProt P08069); assay: Inhibition of IGF1R at => 3 ug/mL
Chain of Insulin-like growth factor 1 receptor (Homo sapiens) (P08069 31-736 limits assumed): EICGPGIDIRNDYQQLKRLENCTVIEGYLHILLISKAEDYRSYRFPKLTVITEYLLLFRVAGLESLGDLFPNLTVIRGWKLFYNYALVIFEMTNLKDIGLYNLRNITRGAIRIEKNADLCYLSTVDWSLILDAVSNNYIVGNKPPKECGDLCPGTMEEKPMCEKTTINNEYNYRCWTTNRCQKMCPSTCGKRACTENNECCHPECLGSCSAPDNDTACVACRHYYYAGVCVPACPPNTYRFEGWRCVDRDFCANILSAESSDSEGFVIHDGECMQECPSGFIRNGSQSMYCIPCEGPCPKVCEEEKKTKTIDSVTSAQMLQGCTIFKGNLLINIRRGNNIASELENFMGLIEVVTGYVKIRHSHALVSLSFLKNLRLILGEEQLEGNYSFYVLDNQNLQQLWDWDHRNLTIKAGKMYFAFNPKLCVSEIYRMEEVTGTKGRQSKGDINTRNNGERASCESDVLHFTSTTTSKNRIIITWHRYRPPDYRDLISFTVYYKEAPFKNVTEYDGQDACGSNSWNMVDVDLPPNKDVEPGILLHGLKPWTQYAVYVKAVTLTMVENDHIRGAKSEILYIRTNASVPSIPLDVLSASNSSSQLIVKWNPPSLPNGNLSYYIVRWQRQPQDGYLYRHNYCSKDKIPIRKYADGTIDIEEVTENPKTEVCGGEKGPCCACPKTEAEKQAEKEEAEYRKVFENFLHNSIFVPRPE
Chain of Insulin-like growth factor 1 receptor (Homo sapiens) (P08069 741-1367 limits assumed): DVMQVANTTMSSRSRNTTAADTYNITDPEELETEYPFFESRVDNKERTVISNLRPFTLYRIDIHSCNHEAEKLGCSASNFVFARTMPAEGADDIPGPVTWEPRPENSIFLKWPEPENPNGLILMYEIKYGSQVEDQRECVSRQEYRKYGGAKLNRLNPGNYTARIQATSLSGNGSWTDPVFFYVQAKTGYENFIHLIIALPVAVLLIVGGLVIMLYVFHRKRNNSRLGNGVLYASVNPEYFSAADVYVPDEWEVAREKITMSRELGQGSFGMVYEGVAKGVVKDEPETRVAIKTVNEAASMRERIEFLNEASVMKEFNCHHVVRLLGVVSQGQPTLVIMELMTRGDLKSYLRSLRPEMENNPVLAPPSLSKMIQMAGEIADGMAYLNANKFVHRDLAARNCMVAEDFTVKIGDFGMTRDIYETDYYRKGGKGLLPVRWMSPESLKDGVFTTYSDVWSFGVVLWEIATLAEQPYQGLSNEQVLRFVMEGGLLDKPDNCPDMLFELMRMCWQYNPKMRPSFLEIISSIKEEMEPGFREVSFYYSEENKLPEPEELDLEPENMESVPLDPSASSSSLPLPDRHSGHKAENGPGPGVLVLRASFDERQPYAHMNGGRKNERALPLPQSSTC

[13] = Inhibition of IKK at => 3 ug/mL
[14] = target: Insulin receptor (Homo sapiens) (UniProt P06213); assay: Inhibition of IR at => 3 ug/mL
[15] = target: Tyrosine-protein kinase JAK3 (Homo sapiens) (UniProt P52333); assay: Inhibition of JAK3 at => 3 ug/mL
[16] = target: Mitogen-activated protein kinase 8 (Homo sapiens) (UniProt P45983); assay: Inhibition of […] at => 3 ug/mL
[17] = target: Tyrosine-protein kinase Lck (Homo sapiens) (UniProt P06239); assay: Inhibition of LCK at => 3 ug/mL
[18] = target: Ribosomal protein S6 kinase alpha-3 (Homo sapiens) (UniProt P51812); assay: Inhibition of MAPKAPK1B at => […] ug/mL
Chain of Ribosomal protein S6 kinase alpha-3 (Homo sapiens) (P51812 whole entry): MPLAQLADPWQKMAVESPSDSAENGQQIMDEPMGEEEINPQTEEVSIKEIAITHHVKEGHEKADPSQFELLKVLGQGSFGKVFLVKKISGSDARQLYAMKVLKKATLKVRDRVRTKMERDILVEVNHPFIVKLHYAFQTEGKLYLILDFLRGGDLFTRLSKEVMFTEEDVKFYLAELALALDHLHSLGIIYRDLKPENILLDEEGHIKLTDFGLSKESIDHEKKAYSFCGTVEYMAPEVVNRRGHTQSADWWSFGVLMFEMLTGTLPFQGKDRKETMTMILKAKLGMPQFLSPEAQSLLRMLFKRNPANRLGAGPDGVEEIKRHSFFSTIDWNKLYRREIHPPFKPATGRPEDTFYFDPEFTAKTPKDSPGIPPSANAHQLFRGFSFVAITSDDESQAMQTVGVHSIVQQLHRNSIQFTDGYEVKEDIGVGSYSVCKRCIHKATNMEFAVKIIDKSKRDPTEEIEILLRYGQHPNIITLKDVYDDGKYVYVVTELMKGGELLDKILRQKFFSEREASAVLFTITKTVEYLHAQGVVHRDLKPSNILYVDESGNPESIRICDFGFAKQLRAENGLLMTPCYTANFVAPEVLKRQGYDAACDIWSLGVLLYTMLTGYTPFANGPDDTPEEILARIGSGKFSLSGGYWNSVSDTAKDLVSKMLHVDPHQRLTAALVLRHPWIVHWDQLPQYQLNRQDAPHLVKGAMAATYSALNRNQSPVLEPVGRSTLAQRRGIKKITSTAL

[19] = target: MAP kinase-activated protein kinase 2 (Homo sapiens) (UniProt P49137); assay: Inhibition of MAPKAPK2 at => […] ug/mL
Chain of MAP kinase-activated protein kinase 2 (Homo sapiens) (P49137 whole entry, looked up): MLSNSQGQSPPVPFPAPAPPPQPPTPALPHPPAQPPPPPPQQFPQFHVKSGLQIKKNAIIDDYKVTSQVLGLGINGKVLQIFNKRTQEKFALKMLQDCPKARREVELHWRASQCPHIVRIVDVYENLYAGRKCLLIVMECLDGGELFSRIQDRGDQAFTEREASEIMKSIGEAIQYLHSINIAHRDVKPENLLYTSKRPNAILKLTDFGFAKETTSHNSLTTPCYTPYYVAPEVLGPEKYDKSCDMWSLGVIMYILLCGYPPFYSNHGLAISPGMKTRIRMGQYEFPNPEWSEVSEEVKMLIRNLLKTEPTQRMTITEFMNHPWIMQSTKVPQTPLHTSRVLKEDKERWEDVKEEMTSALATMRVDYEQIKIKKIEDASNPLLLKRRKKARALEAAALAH

[20] = target: Dual specificity mitogen-activated protein kinase kinase 1 (Homo sapiens) (UniProt Q02750); assay: Inhibition of MKK1 at => 3 ug/mL
Chain of Dual specificity mitogen-activated protein kinase kinase 1 (Homo sapiens) (Q02750 whole entry): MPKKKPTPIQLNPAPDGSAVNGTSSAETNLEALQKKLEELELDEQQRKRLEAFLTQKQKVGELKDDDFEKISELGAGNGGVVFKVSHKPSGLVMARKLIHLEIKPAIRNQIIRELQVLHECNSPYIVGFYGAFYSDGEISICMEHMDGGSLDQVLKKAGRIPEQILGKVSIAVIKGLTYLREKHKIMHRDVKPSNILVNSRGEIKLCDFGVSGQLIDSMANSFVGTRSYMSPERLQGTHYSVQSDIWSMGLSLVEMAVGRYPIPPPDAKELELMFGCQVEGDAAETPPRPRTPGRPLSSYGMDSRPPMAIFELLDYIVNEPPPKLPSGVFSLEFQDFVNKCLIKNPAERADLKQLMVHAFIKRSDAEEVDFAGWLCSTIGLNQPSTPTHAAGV

[21] = target: Mitogen-activated protein kinase kinase kinase 14 (Homo sapiens) (UniProt Q99558); assay: Inhibition of NIK at => 3 ug/mL
Chain of Mitogen-activated protein kinase kinase kinase 14 (Homo sapiens) (Q99558 whole entry, looked up): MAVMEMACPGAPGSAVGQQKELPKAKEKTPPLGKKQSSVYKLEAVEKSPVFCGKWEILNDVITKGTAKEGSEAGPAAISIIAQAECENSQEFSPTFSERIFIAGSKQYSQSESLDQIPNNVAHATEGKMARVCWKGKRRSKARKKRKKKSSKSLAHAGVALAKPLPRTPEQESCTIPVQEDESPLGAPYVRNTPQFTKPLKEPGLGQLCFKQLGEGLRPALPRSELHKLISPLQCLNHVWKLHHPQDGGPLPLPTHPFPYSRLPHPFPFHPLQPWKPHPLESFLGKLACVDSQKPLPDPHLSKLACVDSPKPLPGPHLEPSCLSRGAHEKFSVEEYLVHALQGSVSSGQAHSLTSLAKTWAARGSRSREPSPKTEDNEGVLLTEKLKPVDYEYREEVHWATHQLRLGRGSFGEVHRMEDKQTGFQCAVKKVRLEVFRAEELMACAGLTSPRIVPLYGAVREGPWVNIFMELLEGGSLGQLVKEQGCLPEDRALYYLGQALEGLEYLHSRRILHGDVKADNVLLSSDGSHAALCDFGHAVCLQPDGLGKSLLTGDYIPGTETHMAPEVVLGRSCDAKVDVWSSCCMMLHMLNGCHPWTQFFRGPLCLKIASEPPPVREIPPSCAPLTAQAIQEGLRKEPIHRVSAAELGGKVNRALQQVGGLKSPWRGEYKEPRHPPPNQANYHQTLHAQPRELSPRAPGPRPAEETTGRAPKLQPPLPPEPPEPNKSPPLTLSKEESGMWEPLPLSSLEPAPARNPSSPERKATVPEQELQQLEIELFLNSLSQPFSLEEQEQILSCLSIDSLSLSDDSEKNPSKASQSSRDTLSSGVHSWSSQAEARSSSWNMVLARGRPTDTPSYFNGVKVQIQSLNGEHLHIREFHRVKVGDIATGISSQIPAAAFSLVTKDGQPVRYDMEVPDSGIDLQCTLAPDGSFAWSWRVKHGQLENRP

[22] = Inhibition of PHK1 at => 3 ug/mL
[23] = Inhibition of PI3K at => 3 ug/mL
[24] = Inhibition of PKA at => […] ug/mL
[25] = target: Protein kinase C alpha type (Homo sapiens) (UniProt P17252); assay: Inhibition of PKCalpha at => 3 ug/mL
[26] = target: MAP kinase-activated protein kinase 5 (Homo sapiens) (UniProt Q8IW41); assay: Inhibition of PRAK at => 3 ug/mL
[27] = target: Focal adhesion kinase 1 (Homo sapiens) (UniProt Q05397); assay: Inhibition of PTK2 at => 3 ug/mL
[28] = target: Rho-associated protein kinase 2 (Homo sapiens) (UniProt O75116); assay: Inhibition of ROCK2 at => 3 ug/mL
[29] = target: Ribosomal protein S6 kinase alpha-3 (Homo sapiens) (UniProt P51812); assay: Inhibition of RSK2 at => 3 ug/mL
[30] = target: Ribosomal protein S6 kinase beta-1 (Homo sapiens) (UniProt P23443); assay: Inhibition of S6K1 at => 3 ug/mL
[31] = target: Serine/threonine-protein kinase Sgk1 (Homo sapiens) (UniProt O00141); assay: Inhibition of SGK at => 3 ug/mL
[32] = target: Tyrosine-protein kinase SYK (Homo sapiens) (UniProt P43405); assay: Inhibition of SYK at => 3 ug/mL
[33] = target: Tyrosine-protein kinase TXK (Homo sapiens) (UniProt P42681); assay: Inhibition of TXK at => 3 ug/mL
[34] = target: Tyrosine-protein kinase ABL1 (Homo sapiens, UniProt P00519); assay: Inhibition of Abl
[35] = target: Serine/threonine-protein kinase B-raf (Homo sapiens, UniProt P15056); assay: Inhibition of bRaf
[36] = target: RAF proto-oncogene serine/threonine-protein kinase (Homo sapiens, UniProt P04049); assay: Inhibition of craf
Chain of RAF proto-oncogene serine/threonine-protein kinase (P04049 whole entry): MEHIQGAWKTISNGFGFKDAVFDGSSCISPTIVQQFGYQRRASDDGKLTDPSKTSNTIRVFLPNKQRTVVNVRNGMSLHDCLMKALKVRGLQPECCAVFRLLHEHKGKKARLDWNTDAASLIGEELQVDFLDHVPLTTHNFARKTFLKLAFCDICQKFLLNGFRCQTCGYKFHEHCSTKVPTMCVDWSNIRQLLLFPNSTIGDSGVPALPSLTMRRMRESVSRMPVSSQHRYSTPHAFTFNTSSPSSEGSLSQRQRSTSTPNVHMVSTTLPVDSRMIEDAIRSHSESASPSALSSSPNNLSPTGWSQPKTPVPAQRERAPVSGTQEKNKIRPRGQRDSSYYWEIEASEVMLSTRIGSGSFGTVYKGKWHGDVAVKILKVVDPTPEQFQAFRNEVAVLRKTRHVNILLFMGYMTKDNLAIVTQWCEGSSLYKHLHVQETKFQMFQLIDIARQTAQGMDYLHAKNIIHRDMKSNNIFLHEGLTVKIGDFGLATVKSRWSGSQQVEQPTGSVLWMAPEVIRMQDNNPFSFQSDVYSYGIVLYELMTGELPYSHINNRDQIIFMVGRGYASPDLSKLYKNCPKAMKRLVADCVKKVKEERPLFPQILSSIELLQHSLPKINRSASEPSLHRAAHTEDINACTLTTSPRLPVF

[37] = target: Tyrosine-protein kinase CSK (Homo sapiens) (UniProt P41240); assay: Inhibition of CSK at 3 uM
[38] = target: Ephrin type-A receptor 2 (Homo sapiens, UniProt P29317); assay: Inhibition of ECK
[39] = target: Epidermal growth factor receptor (Homo sapiens, UniProt P00533); assay: Inhibition of EGFR
[40] = Inhibition of FGFR
[41] = target: Ephrin type-A receptor 3 (Homo sapiens, UniProt P29320); assay: Inhibition of HEK
[42] = target: Mitogen-activated protein kinase 9 (Homo sapiens, UniProt P45984); assay: Inhibition of JNK2alpha2 by exchange curve binding kinetic analysis
[43] = target: Tyrosine-protein kinase Lyn (Homo sapiens, UniProt P07948); assay: Inhibition of Lyn
[44] = Inhibition of VEGFR
[45] = target: RAC-alpha serine/threonine-protein kinase (Homo sapiens, UniProt P31749); assay: Inhibition of PKBalpha/Akt1
[46] = Inhibition of pp60src
[47] = target: T1, Mitogen-activated protein kinase 14 (Homo sapiens, UniProt Q16539)
T1 sequence (Q16539 whole entry): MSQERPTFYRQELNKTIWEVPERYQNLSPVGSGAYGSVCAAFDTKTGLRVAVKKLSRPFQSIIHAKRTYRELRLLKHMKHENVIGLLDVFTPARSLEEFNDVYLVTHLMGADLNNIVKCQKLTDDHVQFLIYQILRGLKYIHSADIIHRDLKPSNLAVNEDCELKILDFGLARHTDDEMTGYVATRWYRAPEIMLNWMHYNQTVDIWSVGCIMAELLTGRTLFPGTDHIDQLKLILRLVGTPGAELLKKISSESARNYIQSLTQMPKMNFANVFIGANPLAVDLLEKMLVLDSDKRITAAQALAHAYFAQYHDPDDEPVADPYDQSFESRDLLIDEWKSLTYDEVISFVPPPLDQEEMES

[48] = target: 3-phosphoinositide-dependent protein kinase 1 (Homo sapiens) (UniProt O15530); assay: Inhibition of PDK1 at => 3 ug/mL
[49] = Aqueous solubility at pH 7.4; assay type: physicochemical
[50] = target: T1, Mitogen-activated protein kinase 14; assay: Binding affinity to p38alpha by exchange curve binding kinetic analysis
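Wherever Tm is given: thermal denaturation measurement of the p38alpha–inhibitor complex, reporting its melting point as a readout of binding.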

`COc1c(NC(=O)Nc2ccc(-c3ccc(CN4CCOCC4)nc3)c3ccccc23)cc(C(C)(C)C)cc1NS(C)(=O)=O` gave an IC50 [1] of 10 nM, an IC50 [2] of 46 nM and an inhibition in vivo at 3 mg/kg [3] of 57%. For the same molecule, the Activity [4] was “inactive”, the Activity [5] was “inactive” and the Activity [6] was “inactive”. The Activity [7] was “inactive”, the Activity [8] was “inactive” and the Activity [9] was “inactive”. The Activity [10] was “inactive”, the Activity [11] was “inactive” and the Activity [12] was “inactive”. For the same molecule, the Activity [13] was “inactive”, the Activity [14] was “inactive” and the Activity [15] was “inactive”. The Activity [16] was “inactive”, the Activity [17] was “inactive” and the Activity [18] was “inactive”. For the same molecule, the Activity [19] was “inactive”, the Activity [20] was “inactive” and the Activity [21] was “inactive”. The Activity [22] was “inactive”, the Activity [23] was “inactive” and the Activity [24] was “inactive”. The Activity [25] was “inactive”, the Activity [26] was “inactive” and the Activity [27] was “inactive”. For the same molecule, the Activity [28] was “inactive”, the Activity [29] was “inactive” and the Activity [30] was “inactive”. For the same molecule, the Activity [31] was “inactive”, the Activity [32] was “inactive” and the Activity [33] was “inactive”. The IC50 [34] was 480 nM, the IC50 [35] was 7200 nM and the IC50 [36] was 880 nM. For the same molecule, the inhibition [37] was 62%, the IC50 [38] was 5200 nM and the IC50 [39] was 5400 nM. The IC50 [40] was 7700 nM, the IC50 [41] was 3200 nM and the IC50 [42] was 3 nM. The IC50 [43] was 2400 nM, the IC50 [44] was 3000 nM and the IC50 [45] was 6400 nM. The IC50 [46] was 8200 nM, the Tm [47] was 63.3 °C and the Activity [48] was “inactive”.
For `COc1ccc(C(C)(C)C)cc1NC(=O)Nc1ccc(-c2ccc(CN3CCOCC3)nc2)c2ccccc12`, the IC50 [1] was 5.5 nM, the IC50 [2] was 140 nM and the solubility [49] was under 0.5 µg/mL. The Kd [50] was 1.8 nM and the Tm [47] was 57.9 °C.

From ChEMBL document CHEMBL1138470, “Discovery and characterization of the N-phenyl-N'-naphthylurea class of p38 kinase inhibitors” (Bioorg Med Chem Lett, 2009)
